{
  "source": "ChEMBL document CHEMBL1143060",
  "about": "“Synthesis and pharmacological investigation of novel 4-benzyl-1-substituted-4H-[1,2,4]triazolo[4,3-a]quinazolin-5-ones as new class of H1-antihistaminic agents” (2007)",
  "assay_type_in_all_cases": "functional",
  "key": {"Mus musculus [1]": {"tested_on": "Mus musculus", "experiment": "Sedative-hypnotic activity in Swiss Albino mouse assessed as reduction of locomotor activity at 5 mg/kg, po after 1 hrs", "parameters": "scale not given: the % may be the effect or the level left", "in_short": "(§1)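 Locomotor activity was scored at 1, 2 and 3 h after dosing, and percent reduction in locomotor activity was calculated. Significance versus control was tested by Student's t test. Animals were housed at 45–55% relative humidity on a 12 h light/dark cycle, fed standard feed, and acclimatized for one week before use.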"}, "Mus musculus [2]": {"tested_on": "Mus musculus", "experiment": "Sedative-hypnotic activity in Swiss Albino mouse assessed as reduction of locomotor activity at 5 mg/kg, po after 2 hrs", "parameters": "scale not given: the % may be the effect or the level left", "in_short": "as §1"}, "Mus musculus [3]": {"tested_on": "Mus musculus", "experiment": "Sedative-hypnotic activity in Swiss Albino mouse assessed as reduction of locomotor activity at 5 mg/kg, po after 3 hrs", "parameters": "scale not given: the % may be the effect or the level left", "in_short": "as §1"}, "Cavia porcellus": {"tested_on": "Cavia porcellus", "experiment": "Antihistaminic activity in Dunkin-Hartley guinea pig assessed as protection against histamine-induced bronchospasm at 10 mg/kg, po", "in_short": "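Male Dunkin Hartley guinea pigs (250–300 g), fasted 12 h, six per group, dosed orally at 10 mg/kg in 1% CMC. They were then challenged in a closed transparent cage with nebulized histamine aerosol (0.2% aqueous histamine acid chloride, 3 ml). Preconvulsion onset time was recorded, and animals stable >6 min counted as protected. Mean preconvulsion time versus control was expressed as percent protection.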"}},
  "data": [
    {"smiles": "CN1CCN(Cc2nnc3n(Cc4ccccc4)c(=O)c4ccccc4n23)CC1", "values": [
      {"measurement": "Activity", "setting": "Mus musculus [1]", "result": 8, "unit": "%"},
      {"measurement": "Activity", "setting": "Mus musculus [2]", "result": 17, "unit": "%"},
      {"measurement": "Activity", "setting": "Mus musculus [3]", "result": 7, "unit": "%"},
      {"measurement": "Activity", "setting": "Cavia porcellus", "result": 74.83, "unit": "%"}
    ]},
    {"smiles": "O=c1c2ccccc2n2c(CN3CCCCC3)nnc2n1Cc1ccccc1", "values": [
      {"measurement": "Activity", "setting": "Mus musculus [1]", "result": 9, "unit": "%"},
      {"measurement": "Activity", "setting": "Mus musculus [2]", "result": 15, "unit": "%"},
      {"measurement": "Activity", "setting": "Mus musculus [3]", "result": 8, "unit": "%"},
      {"measurement": "Activity", "setting": "Cavia porcellus", "result": 73.93, "unit": "%"}
    ]},
    {"smiles": "O=c1c2ccccc2n2c(CN3CCOCC3)nnc2n1Cc1ccccc1", "values": [
      {"measurement": "Activity", "setting": "Mus musculus [1]", "result": 7, "unit": "%"},
      {"measurement": "Activity", "setting": "Mus musculus [2]", "result": 13, "unit": "%"},
      {"measurement": "Activity", "setting": "Mus musculus [3]", "result": 6, "unit": "%"},
      {"measurement": "Activity", "setting": "Cavia porcellus", "result": 74.1, "unit": "%"}
    ]},
    {"smiles": "O=c1c2ccccc2n2c(CN3CCCC3)nnc2n1Cc1ccccc1", "values": [
      {"measurement": "Activity", "setting": "Mus musculus [1]", "result": 8, "unit": "%"},
      {"measurement": "Activity", "setting": "Mus musculus [2]", "result": 12, "unit": "%"},
      {"measurement": "Activity", "setting": "Mus musculus [3]", "result": 8, "unit": "%"},
      {"measurement": "Activity", "setting": "Cavia porcellus", "result": 73.69, "unit": "%"}
    ]},
    {"smiles": "CN(C)CC[C@@H](c1ccccc1)c1ccccn1.O=C(O)/C=C\\C(=O)O", "note": "[PHENIRAMINE MALEATE]", "values": [
      {"measurement": "Activity", "setting": "Mus musculus [1]", "result": 37, "unit": "%"},
      {"measurement": "Activity", "setting": "Mus musculus [2]", "result": 32, "unit": "%"},
      {"measurement": "Activity", "setting": "Mus musculus [3]", "result": 22, "unit": "%"},
      {"measurement": "Activity", "setting": "Cavia porcellus", "result": 71, "unit": "%"}
    ]},
    {"smiles": "CCc1nnc2n(Cc3ccccc3)c(=O)c3ccccc3n12", "values": [
      {"measurement": "Activity", "setting": "Mus musculus [1]", "result": 7, "unit": "%"},
      {"measurement": "Activity", "setting": "Mus musculus [2]", "result": 12, "unit": "%"},
      {"measurement": "Activity", "setting": "Mus musculus [3]", "result": 9, "unit": "%"},
      {"measurement": "Activity", "setting": "Cavia porcellus", "result": 74.39, "unit": "%"}
    ]},
    {"smiles": "O=c1c2ccccc2n2c(CN3CCNCC3)nnc2n1Cc1ccccc1", "values": [
      {"measurement": "Activity", "setting": "Mus musculus [1]", "result": 6, "unit": "%"},
      {"measurement": "Activity", "setting": "Mus musculus [2]", "result": 14, "unit": "%"},
      {"measurement": "Activity", "setting": "Mus musculus [3]", "result": 8, "unit": "%"},
      {"measurement": "Activity", "setting": "Cavia porcellus", "result": 74.44, "unit": "%"}
    ]},
    {"smiles": "Cc1nnc2n(Cc3ccccc3)c(=O)c3ccccc3n12", "values": [
      {"measurement": "Activity", "setting": "Mus musculus [1]", "result": 6, "unit": "%"},
      {"measurement": "Activity", "setting": "Mus musculus [2]", "result": 11, "unit": "%"},
      {"measurement": "Activity", "setting": "Mus musculus [3]", "result": 6, "unit": "%"},
      {"measurement": "Activity", "setting": "Cavia porcellus", "result": 76.08, "unit": "%"}
    ]},
    {"smiles": "O=c1c2ccccc2n2c(CCl)nnc2n1Cc1ccccc1", "values": [
      {"measurement": "Activity", "setting": "Mus musculus [1]", "result": 5, "unit": "%"},
      {"measurement": "Activity", "setting": "Mus musculus [2]", "result": 7, "unit": "%"},
      {"measurement": "Activity", "setting": "Mus musculus [3]", "result": 4, "unit": "%"},
      {"measurement": "Activity", "setting": "Cavia porcellus", "result": 72.96, "unit": "%"}
    ]},
    {"smiles": "O=c1c2ccccc2n2cnnc2n1Cc1ccccc1", "values": [
      {"measurement": "Activity", "setting": "Mus musculus [1]", "result": 6, "unit": "%"},
      {"measurement": "Activity", "setting": "Mus musculus [2]", "result": 9, "unit": "%"},
      {"measurement": "Activity", "setting": "Mus musculus [3]", "result": 4, "unit": "%"},
      {"measurement": "Activity", "setting": "Cavia porcellus", "result": 73.99, "unit": "%"}
    ]},
    {"smiles": "CCCc1nnc2n(Cc3ccccc3)c(=O)c3ccccc3n12", "values": [
      {"measurement": "Activity", "setting": "Mus musculus [1]", "result": 9, "unit": "%"},
      {"measurement": "Activity", "setting": "Mus musculus [2]", "result": 15, "unit": "%"},
      {"measurement": "Activity", "setting": "Mus musculus [3]", "result": 11, "unit": "%"},
      {"measurement": "Activity", "setting": "Cavia porcellus", "result": 73.87, "unit": "%"}
    ]}
  ]
}
